Measurements collected from several papers.
Lines come from different studies, so protocols differ.
PIK3C3: Phosphatidylinositol 3-kinase catalytic subunit type 3 (PIK3C3, Homo sapiens, UniProt Q8NEB9)
TYR: Tyrosinase (TYR, Homo sapiens, UniProt P14679)
Si: Sucrase-isomaltase, intestinal (Si, Rattus norvegicus, UniProt P23739)
ESR1: Estrogen receptor (ESR1, Homo sapiens, UniProt P03372)
NR3C1: Glucocorticoid receptor (NR3C1, Homo sapiens, UniProt P04150)

| SMILES | target | read-out | action | technique | cell line | concentration | inhibition [%] |
| --- | --- | --- | --- | --- | --- | --- | --- |
| Cn1cnc(Br)c1C1=CN(c2ncnc3[nH]cnc23)CCS1 | cAMP-dependent protein kinase catalytic subunit beta (PRKACB, Homo sapiens, UniProt P22694) | enzyme activity | inhibitor | radiometric |  | 2 µM | 91.3 |
| O=C(CSc1nc2nccnc2c(=O)n1CCc1ccccc1)Nc1nccs1 | PIK3C3 | enzyme activity | inhibitor |  |  | 10 µM | 28 |
| O=C(c1ccc(F)cc1)N(Cc1ccccc1)C1CCCCC1 | Interleukin-1 receptor type 1 (IL1R1, Homo sapiens, UniProt P14778) | cell-free assay |  |  |  | 10 µM | 14 |
| Cc1ccc(C(C)C)cc1NC(=O)COC(=O)c1ccc(O)cc1O | TYR | enzyme activity | inhibitor |  |  | 50 µg/mL | 66.7 |
| CN(C)C1CCN(CC#Cc2nn(C3CCCC3)c3nc(NCc4ccccc4)ncc23)C1 (stereo not shown) | Leucine-rich repeat serine/threonine-protein kinase 2 (LRRK2, Homo sapiens, UniProt Q5S007) | enzyme activity | inhibitor | FRET |  | 1 µM | 0 |
| CNC(=O)c1cc(Oc2ccc(NC(=O)Nc3ccc(Cl)c(C(F)(F)F)c3)cc2)ccn1 | Abl2 (Mus musculus, UniProt Q4JIM5) | enzyme activity | inhibitor |  |  | 10 µM | 61 |
| Cc1ccc(C(C)C)cc1NC(=O)COC(=O)c1ccc(O)cc1 | TYR | enzyme activity | inhibitor |  |  | 50 µg/mL | 53.8 |
| CCCNc1nc2ccccc2n1Cc1ccc(Cl)cc1 | Alpha-2C adrenergic receptor (ADRA2C, Homo sapiens, UniProt P18825) | ligand displacement |  |  |  | 10 µM | 84.8 |
| CCN(CC)c1ccc(C2Nc3ccc(C(=O)c4ccccc4)cc3NC3=C2C(=O)CC(C)(C)C3)cc1 (stereo not shown) | Prostaglandin E2 receptor EP3 subtype (PTGER3, Homo sapiens, UniProt P43115) | ligand displacement |  | radioligand |  | 10 µM | 12 |
| CNc1cc(Oc2cc(C(=O)Nc3cc(N4CCN(C)CC4)cc(C(F)(F)F)c3)ccc2C)ncn1 | PAN2-PAN3 deadenylation complex subunit PAN3 (Homo sapiens, UniProt Q58A45) | target engagement in cells | inhibitor | chemoproteomics | Huh-7 | 1 µM | -39.3 |
| O=C1OC[C@H]2OC(=O)c3cc(O)c(O)c(O)c3-c3c(O)c(O)c(O)c4c3C(=O)O[C@H]([C@H]3OC(=O)c5c-4c(O)c(O)c(O)c5[C@H]3O)[C@@H]2OC(=O)c2cc(O)c(O)c(O)c2-c2c1cc(O)c(O)c2O | Si | enzyme activity | inhibitor |  |  | 25 µg/mL | 25.7 |
| COc1cc(Cl)c(C(=O)N[C@@H](CN[C@H]2CC[C@@H](N)CC2)Cc2ccc(C#N)cc2)cc1-c1ccc(CN[C@H](C)c2ccc(C)cc2)o1 | P2Y purinoceptor 2 (P2RY2, Homo sapiens, UniProt P41231) | calcium signal | antagonist |  |  | 10 µM | -25 |
| Cc1ccc(Nc2nccc(N(C)c3ccc4c(C)n(C)nc4c3)n2)cc1S(N)(=O)=O | Mitogen-activated protein kinase 14 (MAPK14, Homo sapiens, UniProt Q16539) | enzyme activity | inhibitor |  |  | 10 µM | 62 |
| COc1cc(NC(C)=O)c(Cl)cc1C(=O)Nc1nccs1 | ESR1 | cell-free assay |  |  |  | 10 µM | 1.4 |
| O=c1c(O[C@@H]2O[C@@H](CO)[C@H](O)[C@H]2O)c(-c2ccc(O)c(O)c2)oc2cc(O)cc(O)c12 | Si | enzyme activity | inhibitor |  |  | 50 µg/mL | 31.5 |
| CCN(CC)c1ccc(C2=NNC(=O)CC2C)cc1[N+](=O)[O-] (stereo not shown) | cGMP-inhibited 3',5'-cyclic phosphodiesterase 3A (PDE3A, Homo sapiens, UniProt Q14432) | enzyme activity | inhibitor |  |  | 0.1 µM | 95 |
| O=c1c(O[C@@H]2O[C@H](CO)[C@@H](O)[C@H](O)[C@H]2O)c(-c2ccc(O)c(O)c2)oc2cc(O)cc(O)c12 | Si | enzyme activity | inhibitor |  |  | 25 µg/mL | 21.4 |
| Cc1ccc(C(C)C)cc1NC(=O)COC(=O)/C=C/c1ccccc1 | TYR | enzyme activity | inhibitor |  |  | 50 µg/mL | 82.3 |
| Oc1cccc(Nc2nc(-c3ccc(F)cc3F)cs2)c1 | NR3C1 | cell-free assay |  |  |  | 10 µM | 21.6 |
| Cc1ccc(C(C)C)cc1NC(=O)COC(=O)/C=C/c1ccccc1O | TYR | enzyme activity | inhibitor |  |  | 50 µg/mL | 53.7 |
| O=C(c1ccc(Cl)cc1)N(Cc1ccccc1)C1CCCCC1 | 5-hydroxytryptamine receptor 1A (HTR1A, Homo sapiens, UniProt P08908) | ligand displacement |  | radioligand |  | 10 µM | -12.4 |
| CS(=O)(=O)Nc1cccc(-c2csc(NC(=O)CSc3nc4nccnc4c(=O)n3CCc3ccccc3)n2)c1 | PIK3C3 | enzyme activity | inhibitor |  |  | 10 µM | 9 |
| Ic1cccc2cnccc12 | NAD(+) hydrolase SARM1 (SARM1, Homo sapiens, UniProt Q6SZW1) | enzyme activity | inhibitor |  |  | 10 µM | 100 |
| O=C(Nc1ccc(S(=O)(=O)N2CCC(Cl)CC2)cc1)c1ccc([N+](=O)[O-])o1 | NR3C1 | ligand displacement |  | radioligand |  | 10 µM | 19 |
| CCN(Cc1ccccc1C(F)(F)F)C(=O)C1CCN(S(=O)(=O)c2ccc3[nH]ncc3c2)CC1 | ESR1 | ligand displacement |  | radioligand |  | 10 µM | 8 |
